Source: ChEMBL document CHEMBL3525987, “Assessment of exposure of metabolites in preclinical species and humans at steady state from the single-dose radiolabeled absorption, distribution, metabolism, and excretion studies: a case study” (Drug Metab Dispos, 2012)

Key:
Rattus norvegicus [1] = experiment: AUC(0 to infinity) as total radioactivity in male Sprague-Dawley rat plasma at 10 mg/kg, po administered as single dose via gavage […]; assay type: ADME, organism-based; set-up: time infinity, dose 10 mg/kg, dosed compound name [14C]lixivaptan, route oral; conditions: in vivo
Outline: (§1)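 Jugular-cannulated Sprague-Dawley rats (5/gender) were fasted 18 h and gavaged once with 10 mg/kg [14C]lixivaptan suspended in water/pluronic F68. K2EDTA blood was taken at 0.25–168 h, with donor blood replaced from 1 h on. Total radioactivity was read by LSC (ng-equiv/ml) and parent by validated LC-MS/MS. Noncompartmental Cmax, log-linear kel and trapezoidal AUC followed.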

Rattus norvegicus [2] = experiment: Cmax as total radioactivity in female Sprague-Dawley rat plasma at 10 mg/kg, po administered as single dose; assay type: ADME, organism-based; set-up: dose 10 mg/kg, dosed compound name [14C]lixivaptan, route oral; conditions: in vivo; outline: as §1
Homo sapiens [3] = experiment: Half life as total radioactivity in human plasma at 100 mg, po administered as single dose by LC-MS/MS analysis; assay type: ADME, organism-based; set-up: dosed compound name [14C]lixivaptan; conditions: in vivo
Outline: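 Single oral 100 mg [14C]drug to healthy male volunteers; plasma at 0.25-144 h. Parent by validated LC-MS/MS, total radioactivity by LSC as ng-equiv/ml; Tmax from observed data; t1/2 = 0.693/kel from log-linear terminal regression.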

Rattus norvegicus [4] = experiment: AUC(0 to infinity) as total radioactivity in female Sprague-Dawley rat plasma at 10 mg/kg, po administered as single dose via gavage […]; assay type: ADME, organism-based; set-up: time infinity, dose 10 mg/kg, dosed compound name [14C]lixivaptan, route oral; conditions: in vivo; outline: as §1
Rattus norvegicus [5] = experiment: Tmax as total radioactivity in female Sprague-Dawley rat plasma at 10 mg/kg, po administered as single dose via gavage by LC-MS/MS analysis; assay type: ADME, organism-based; set-up: dose 10 mg/kg, dosed compound name [14C]lixivaptan, route oral; conditions: in vivo
Outline: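 Jugular-vein cannulated SD rats (5/gender) given gavage [14C]drug 10 mg/kg in pluronic F68/water; K2EDTA blood 0.25-168 h with donor blood replacement. Parent by validated LC-MS/MS, radioactivity by LSC; Tmax observed; t1/2 = 0.693/kel by terminal log-linear regression.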

[6] = Retention time of the compound by HPLC analysis; assay type: physicochemical; set-up: dosed compound name [14C]lixivaptan
Homo sapiens [7] = experiment: Drug level in human plasma at 100 mg, po administered as single dose measured after 4 hrs by liquid scintillation counting; assay type: ADME, organism-based; set-up: dosed compound name [14C]lixivaptan; conditions: in vivo
Outline: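 Healthy male volunteers fasted ≥10 h, given single oral 100 mg (200 µCi) [14C]drug as two 50-mg capsules with 250 ml water. Plasma (from ~50 ml blood) at 0.5, 2, 4, 8, 12, 24, 36 h, profiled per subject. Acetonitrile extraction, C18 radio-HPLC with 0.2% formic acid acetonitrile/water gradient, on-line radioactivity detection as % plasma radioactivity; ng-equiv/ml from % × total radioactivity.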

[8] = Drug recovery in feces of male beagle dog at 10 mg/kg, po administered as single dose via gavage measured after 168 hrs by liquid scintillation counting; assay type: ADME, organism-based, Canis lupus familiaris; set-up: dose 10 mg/kg, dosed compound name [14C]lixivaptan, route oral; conditions: in vivo
Outline: (§2)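 Four male beagles got 10 mg/kg (2 ml/kg) [14C]drug suspension (5.0 mg/ml, pluronic F68/water, 1.04 µCi/mg) by gavage. Urine and feces collected over dry ice at 0-8, 8-24 h, then every 24 h to 7 days; urine by LSC, fecal homogenates combusted then LSC; cage wash/debris included; % of dose.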

Canis familiaris [9] = experiment: Tmax as total radioactivity in male beagle dog plasma at 10 mg/kg, po administered as single dose by LC-MS/MS analysis; assay type: ADME, organism-based, Canis lupus familiaris; set-up: dose 10 mg/kg, dosed compound name [14C]lixivaptan, route oral; conditions: in vivo
Outline: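 Male beagles given 10 mg/kg [14C]drug oral suspension; jugular K2EDTA blood at 0.25-168 h. Parent by validated LC-MS/MS, total radioactivity by LSC; Tmax observed; t1/2 = 0.693/kel from terminal log-linear regression.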

Rattus norvegicus [10] = experiment: Total drug recovery in bile duct-cannulated male Sprague-Dawley rat at 10 mg/kg, po administered as single dose via gavage measured from 0 to 48 hrs by liquid scintillation counting; assay type: ADME, organism-based; set-up: dose 10 mg/kg, dosed compound name [14C]lixivaptan, route oral; conditions: in vivo
Outline: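 Male BDC rats (n=5) given oral [14C]drug as a suspension in deionized water with pluronic F68 (10 ml/kg). Drinking water supplemented with bile salts, NaCl and KCl. Bile collected on wet ice at 0-4, 4-8, 8-24 and 24-48 h. Duplicate aliquots counted by LSC; recovery expressed as % of dose in bile.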

[11] = Drug recovery in urine of female Sprague-Dawley rat at 10 mg/kg, po administered as single dose via gavage measured after 168 hrs by liquid scintillation counting; assay type: ADME, organism-based; set-up: dose 10 mg/kg, dosed compound name [14C]lixivaptan, route oral; conditions: in vivo
Outline: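 Intact SD rats (3/gender) dosed by gavage with [14C]drug 10 mg/kg (10 ml/kg, pluronic F68/water), housed in metabolism cages; urine and feces at 0-8, 8-24 h, then every 24 h to 7 days. Urine counted by LSC; feces homogenized 20% w/w in water, combusted, trapped CO2 counted; cage wash/debris included; % of dose.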

[12] = Drug recovery in bile of bile duct-cannulated female Sprague-Dawley rat at 10 mg/kg, po administered as single dose via gavage measured 0 to 48 hrs by liquid scintillation counting; assay type: ADME, organism-based; set-up: dose 10 mg/kg, dosed compound name [14C]lixivaptan, route oral; conditions: in vivo
Outline: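 Bile-duct cannulated SD rats (n=5) got single gavage of [14C]drug 10 mg/kg as pluronic F68/water suspension. Bile collected on wet ice at 0-4, 4-8, 8-24, 24-48 h; drinking water supplemented with bile salts and electrolytes. Duplicate aliquots counted by liquid scintillation; expressed as % of dose.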

Canis familiaris [13] = experiment: Drug recovery in cage wash/debris of male beagle dog at 10 mg/kg, po administered as single dose via gavage measured after 168 hrs by liquid scintillation counting; assay type: ADME, organism-based, Canis lupus familiaris; set-up: dose 10 mg/kg, dosed compound name [14C]lixivaptan, route oral; conditions: in vivo; outline: as §2
Rattus norvegicus [14] = experiment: Total drug recovery in bile duct-cannulated female Sprague-Dawley rat at 10 mg/kg, po administered as single dose via gavage measured 0 to 48 hrs by liquid scintillation counting; assay type: ADME, organism-based; set-up: dose 10 mg/kg, dosed compound name [14C]lixivaptan, route oral; conditions: in vivo
Canis familiaris [15] = experiment: AUC (0 to 24 hrs) in beagle dog at 10 mg/kg, po administered as single dose; assay type: ADME, organism-based, Canis lupus familiaris, Plasma; set-up: time < 24 hr, dose 10 mg/kg, dosed compound name [14C]lixivaptan, route oral; conditions: in vivo
Outline: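 Four male beagles fasted 18 h were gavaged once with [14C]lixivaptan at 10 mg/kg (2 ml/kg). The 5.0 mg/ml suspension was in deionized water with pluronic F68 (1.04 µCi/mg). Jugular K2EDTA plasma was taken at 2, 8 and 24 h and extracted twice with 2 volumes of acetonitrile. Profiling used C18 radio-HPLC (ammonium formate/acetonitrile gradient) with on-line flow scintillation detection. Each peak is reported as percent of plasma radioactivity.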

[16] = Drug recovery in feces of human at […], po administered as single dose measured after 168 hrs by liquid scintillation counting; assay type: ADME, organism-based; set-up: dosed compound name [14C]lixivaptan, route oral; conditions: in vivo
Outline: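 Healthy male volunteers given single oral 100 mg (200 µCi) [14C]drug capsules after ≥10 h fast. Urine at 0-4, 4-8, 8-12, 12-24 h then 24-h intervals; feces as passed, to 168 h. Urine LSC; feces homogenized in water, combusted, LSC; % of dose.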

Rattus norvegicus [17] = experiment: Drug level in female Sprague-Dawley rat plasma at 10 mg/kg, po administered as single dose via gavage measured after 8 hrs by liquid scintillation counting; assay type: ADME, organism-based; set-up: dose 10 mg/kg, dosed compound name [14C]lixivaptan, route oral; conditions: in vivo
Outline: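 Sprague-Dawley rats (9/gender) were fasted 18 h and gavaged once with [14C]lixivaptan at 10 mg/kg (10 ml/kg), about 29.8 µCi/mg, suspended in deionized water with pluronic F68. Plasma came by cardiac puncture under isoflurane at 1, 8 and 24 h (3/gender/time) and was extracted twice with 2 volumes of acetonitrile. C18 radio-HPLC with a flow scintillation detector gave percent of plasma radioactivity per peak.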

AUC (Rattus norvegicus [1]): 67100 ng.Eq.hr/ml | Cmax (Rattus norvegicus [2]): 1960 ngequiv/ml | t1/2 (Homo sapiens [3]): 25.5 h | AUC (Rattus norvegicus [4]): 37200 ng.Eq.hr/ml | Tmax (Rattus norvegicus [5]): 1.4 h | Retention_time [6]: 34.3 min | Compound recovery (Homo sapiens [7]): 8% | Radiolabel recovery [8]: 83.1% | Tmax (Canis familiaris [9]): 1.8 h | Radiolabel recovery (Rattus norvegicus [10]): 65.4% | Radiolabel recovery [11]: 7.6% | Radiolabel recovery [12]: 70.5% | Radiolabel recovery (Canis familiaris [13]): 4.9% | Radiolabel recovery (Rattus norvegicus [14]): 70.5% | AUC (Canis familiaris [15]): 11200 ng.Eq.hr/ml | Radiolabel recovery [16]: 63.7% | Compound recovery (Rattus norvegicus [17]): 12.2%
SMILES: Cc1ccc(F)cc1[14C](=O)Nc1ccc(C(=O)N2Cc3cccn3Cc3ccccc32)c(Cl)c1
